Source: PubChem (The Scripps Research Institute Molecular Screening Center)
In the library only some 2.7% were active in any assay of this set; here they are far more common.
RBBP9 inhibitor: inhibitors of human serine hydrolase RBBP9. recombinant RBBP9, FP-Rh probe fluorescence polarization. inhibition, % at 7.94 µM. 220,000 compounds, 0.2% hits. AID 1515;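 active means inhibition above the campaign mean of all tested compounds plus 3 SD, cut at about 14% in these data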
Target sequence (O75884 whole entry, looked up): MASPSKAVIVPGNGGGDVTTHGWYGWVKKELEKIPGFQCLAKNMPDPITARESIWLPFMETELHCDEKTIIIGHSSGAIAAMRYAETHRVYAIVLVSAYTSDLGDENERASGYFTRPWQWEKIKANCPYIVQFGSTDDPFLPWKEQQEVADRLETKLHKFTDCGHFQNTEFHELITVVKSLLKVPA
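Assay system: recombinant human RBBP9; Reagent: Serine-hydrolase probe FP-Rh, 375 nM pre-mixing; Doses: 7.94 µM single dose, 0.794% DMSO; Incubation: 30 min then 45 min, 25 °C; Detection: fluorescence polarization (mP), excitation 525 nm, emission 598 nm; Evaluation: percent inhibition from mP, scaled between DMSO and no-protein wells.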
PAFAH1B3 inh: inhibitors of human PAFAH1B3; inhibition, % at 3.39 µM; AID 492972; Q15102; 340,000 compounds, 0.28% hits; recombinant PAFAH1B3, FP-rhodamine probe, fluorescence polarization;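 active means inhibition above the screen-wide average of all tested compounds plus 3 SD, cut at about 25% in these data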
PAFAH1B2 FP inh: blocks human PAF acetylhydrolase 1b catalytic subunit 2; recombinant PAFAH1B2, FP-rhodamine activity probe, fluorescence polarization; inhibition, % at 3.39 µM; P68402; 340,000 compounds, 1.2% hits; AID 492953;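 active means inhibition above the mean of all tested compounds plus 3 SD, cut at about 24% in these data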
PAFAH2 inh: PAFAH2 (human) inhibition | Q99487 | recombinant PAFAH2, FP-rhodamine activity probe, fluorescence polarization | inhibition, % at 3.39 µM | 340,000 compounds, 0.99% hits | AID 492956;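 active means inhibition above the mean over all tested compounds plus 3 SD, cut at about 30% in these data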;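 further: inhibitors block probe labeling of enzyme so polarization drops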
pPAFAH inh: inhibitors of human plasma PAF acetylhydrolase (pPAFAH); inhibition, % at 3.39 µM; recombinant pPAFAH, FP-rhodamine probe fluorescence polarization; Q13093; 330,000 compounds, 1.5% hits; AID 463082;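 active means inhibition above the mean inhibition across the screen plus 3 SD, cut at about 25% in these data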;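 further: inhibitors block binding of the rhodamine activity-based probe so polarization drops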
Target sequence (Q13093 whole entry, looked up): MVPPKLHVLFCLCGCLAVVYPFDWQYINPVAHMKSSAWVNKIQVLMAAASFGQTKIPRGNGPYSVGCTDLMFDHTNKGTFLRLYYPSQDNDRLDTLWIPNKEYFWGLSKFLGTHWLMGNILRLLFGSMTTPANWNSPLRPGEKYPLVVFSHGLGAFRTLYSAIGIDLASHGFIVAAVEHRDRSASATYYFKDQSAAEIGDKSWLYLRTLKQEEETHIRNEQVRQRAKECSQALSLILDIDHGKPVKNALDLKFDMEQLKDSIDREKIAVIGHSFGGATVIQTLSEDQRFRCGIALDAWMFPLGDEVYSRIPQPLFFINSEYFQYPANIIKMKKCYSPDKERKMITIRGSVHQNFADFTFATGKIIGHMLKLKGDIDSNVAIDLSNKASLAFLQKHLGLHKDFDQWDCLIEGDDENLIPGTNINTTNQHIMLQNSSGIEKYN
pPAFAH FP conf: confirmation of human plasma PAF acetylhydrolase (pPAFAH) inhibitors; shares compounds with pPAFAH inh; recombinant pPAFAH, FP-Rh probe fluorescence polarization; inhibition, % at 3.39 µM; 2,300 compounds, 72% hits;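 active means mean inhibition of the triplicate above the hit cutoff set for the earlier primary screen, cut at about 25% in these data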
Each line names hits and unclear results; the compound was inactive in the other large screens (follow-up assays come after a bar, where shown).

CN(CC(O)Cn1cnc2c1c(=O)n(C)c(=O)n2C)c1ccccc1 (stereo not given)	none
Cc1ccc(NS(=O)(=O)c2cccc(C(=O)NCC3(N(C)C)CCCCC3)c2)cc1	pPAFAH inh 60 | pPAFAH FP conf 53
CC(=O)NC(=S)NNC(=O)CCc1ccccc1	none
CN1CCN(CCCN2c3ccccc3Sc3ccc(Cl)cc32)CC1	pPAFAH inh 45 | pPAFAH FP conf 42
CNc1ccc(Br)cc(C(=O)/C=C/c2ccc(OC)cc2)c1=O	pPAFAH inh 43.4 | pPAFAH FP conf inactive
COc1ccc(C2CC(c3cccc(F)c3)=NN2c2ccc(S(N)(=O)=O)cc2)cc1 (stereo not given)	none (no result: RBBP9 inhibitor)
Cc1nnc(NC(=O)C2COc3ccccc3O2)s1 (stereo not given)	none
N#C/C(=C\c1ccc(O)c(O)c1)C(=O)c1ccc(O)c(O)c1	PAFAH1B3 inh 38, PAFAH1B2 FP inh 54, PAFAH2 inh 79, pPAFAH inh 93 (no result: RBBP9 inhibitor) | pPAFAH FP conf 85
O=C(CCCSc1ccc(Cl)cc1)Nc1cc(S(=O)(=O)N2CCOCC2)ccc1O	PAFAH1B2 FP inh 63, PAFAH2 inh 79, pPAFAH inh 91 (no result: RBBP9 inhibitor) | pPAFAH FP conf 89
Oc1ccc(/C=N/Nc2ccc(C(F)(F)F)cn2)cc1	none
CCC1CCC/C1=N\NC(=O)c1ccccc1Cl (stereo not given)	none (no result: RBBP9 inhibitor, PAFAH1B3 inh, PAFAH1B2 FP inh, PAFAH2 inh)
Cc1ccc2cc(-c3noc(C4CCCO4)n3)c(=O)[nH]c2c1 (stereo not given)	none
COc1cnc(-c2ccccn2)nc1Oc1ccc(Cl)c2ccccc12	pPAFAH inh 60 | pPAFAH FP conf 64
C[C@@H](C(=O)OCC(=O)c1ccccc1)N1C(=O)C2CCCCC2C1=O (stereo not given in full)	none (no result: RBBP9 inhibitor)
Cc1ccn(CC(=O)N2CCCC(N3CCN(c4ccc(F)cc4)CC3)C2)n1 (stereo not given)	none (no result: RBBP9 inhibitor, pPAFAH inh)
O=C(NCc1ccco1)c1cccc2c1C(=O)c1ccc(/C=C/c3ccccc3)cc1S2(=O)=O	pPAFAH inh 39 (no result: RBBP9 inhibitor) | pPAFAH FP conf 32
O=C(CCOc1ccccc1)Nc1ccnn1C1CCN(Cc2ccc(CO)o2)CC1	pPAFAH inh 43 (no result: RBBP9 inhibitor) | pPAFAH FP conf inactive
CCCCN1Cc2c(nc3cc(-c4ccco4)[nH]n3c2=O)C1=O	PAFAH2 inh 32, pPAFAH inh 63 | pPAFAH FP conf inactive
COC1=CC(=O)C(O)=C(CCCCCCC/C=C/CCCCCCCC2=C(O)C(=O)C=C(OC)C2=O)C1=O	PAFAH1B3 inh 41, PAFAH1B2 FP inh 94, PAFAH2 inh 101, pPAFAH inh 95 (no result: RBBP9 inhibitor) | pPAFAH FP conf 95
Cc1ccc(S(=O)(=O)N2CCN(C(=O)c3cc(S(=O)(=O)N(C)C)ccc3N3CCCC3)CC2)cc1	none (no result: RBBP9 inhibitor)
COc1ccc(N=C2NC(=O)/C(=C\c3ccco3)S2)cc1	none
Cc1noc(C)c1C(=O)OCC(=O)Nc1cccc(S(=O)(=O)N(C)C)c1	none
O=c1cc(-c2ccc(Cl)cc2)[nH][nH]1	none
CC(C)(C)c1ccc(Oc2cccc(C3CC(=O)C(C4NCCc5ccccc54)C(=O)C3n3cncn3)c2)cc1 (stereo not given)	pPAFAH inh 41 | pPAFAH FP conf inactive
N#CC1=C(N)C2=CCCC[C@H]2[C@H](c2ccccc2)C1(C#N)C#N	none
CC(C)(C)c1ccc(-n2ncc3c2CCCC3NC(=O)CCN2CCCO2)cc1 (stereo not given)	pPAFAH inh 37 (no result: RBBP9 inhibitor) | pPAFAH FP conf inactive
CC[C@]12C(=O)N(C)C[C@H]([C@@H]3C(=O)N(C)C(=O)[C@@H]31)N2C(=O)c1ccccc1	none (no result: RBBP9 inhibitor, pPAFAH inh)
O=C(NC12CC3CC(CC(C3)C1)C2)c1cccc(OC(F)F)c1	none (no result: RBBP9 inhibitor)
O=C(O)c1cc(O)c2c(c1)[C@H]([C@H]1c3cc(C(=O)O)cc(O)c3C(=O)c3c(O[C@@H]4O[C@H](CO)[C@@H](O)[C@H](O)[C@H]4O)cccc31)c1cccc(OC3O[C@H](CO)[C@@H](O)[C@H](O)[C@H]3O)c1C2=O (stereo not given in full)	PAFAH1B3 inh 79.5, PAFAH1B2 FP inh 77.2, PAFAH2 inh 90.3, pPAFAH inh 93.8 (no result: RBBP9 inhibitor) | pPAFAH FP conf 99.0
O=C(COC(=O)c1ccc(NS(=O)(=O)c2cccs2)cc1)NCc1ccco1	PAFAH2 inh 40, pPAFAH inh 42 | pPAFAH FP conf 29
Nc1ccc2nc(-c3cccc(-c4nc5ccc(N)cc5[nH]4)n3)[nH]c2c1	PAFAH1B3 inh 29.7, PAFAH1B2 FP inh 32.2, pPAFAH inh 35.1 (no result: RBBP9 inhibitor) | pPAFAH FP conf 53.7
CCS(=O)(=O)C1=NSC2=NC(=O)/C(=C\c3ccc(OS(=O)(=O)c4ccccc4)c(OC)c3)C(=N)N21	none (no result: RBBP9 inhibitor)
COc1ccc(C2=NN(c3ccc(C=O)cc3)C(c3ccccc3)C2)cc1 (stereo not given)	none (no result: RBBP9 inhibitor, PAFAH1B3 inh, PAFAH1B2 FP inh, PAFAH2 inh)
COc1cc(OC)c2c(O)c3c(c(-c4c5c(c(O)c6c(OC)cc(OC)cc46)CO[C@@H](C)[C@H]5O)c2c1)[C@H](O)[C@H](C)OC3	pPAFAH inh 78.0 | pPAFAH FP conf 67.6
O=C(COC(=O)c1c2c(nc3ccccc13)/C(=C/c1cccc([N+](=O)[O-])c1)CCC2)NC1CCS(=O)(=O)C1 (stereo not given)	pPAFAH inh 38 | pPAFAH FP conf 44
O=Cc1nc(-c2ccc(Cl)cc2)n2ccccc12	pPAFAH inh 70.7 | pPAFAH FP conf inactive
Nc1c(S(=O)(=O)O)cc(NC(=O)c2ccccc2)c2c1C(=O)c1ccccc1C2=O	PAFAH1B3 inh 49, PAFAH1B2 FP inh 34, PAFAH2 inh 54, pPAFAH inh 84 (no result: RBBP9 inhibitor) | pPAFAH FP conf 90
CCCC(=O)NC(c1cccs1)c1cc([N+](=O)[O-])c2cccnc2c1O (stereo not given)	pPAFAH inh 68 | pPAFAH FP conf 73
O=C(Nc1cccc(S(=O)(=O)Nc2ccc(Cl)cc2)c1)c1ccc(Cl)nc1	pPAFAH inh 40.5 | pPAFAH FP conf 34.4
Cc1cc(-c2ccccc2)nc2[n+]1CCN2C	none
Cn1cnnc1SCNC(=O)C(F)(F)F	none
Cc1cc(C)c2c(c1)NC(C(=O)O)C1CC=CC21 (stereo not given)	PAFAH2 inh 50, pPAFAH inh 68 (no result: RBBP9 inhibitor) | pPAFAH FP conf 33
Oc1c(Br)cc(Br)cc1CNc1cccc2cccnc12	PAFAH1B3 inh 28.0, pPAFAH inh 60.6 (no result: RBBP9 inhibitor) | pPAFAH FP conf inactive
Cc1c(C(=O)OCC(=O)NCc2ccc3c(c2)OCO3)cccc1[N+](=O)[O-]	none
COP(=O)(OC)c1nc(-c2cccc3ccccc23)oc1NCCc1ccccc1	pPAFAH inh 38.3 | pPAFAH FP conf 31.3
C/C(=N\NC(=O)c1cc2ccccc2cc1O)c1ccccn1	pPAFAH inh 48 (no result: RBBP9 inhibitor) | pPAFAH FP conf inactive
CCN(C(=O)Cn1nnc(-c2ccccc2)n1)C1CCS(=O)(=O)C1 (stereo not given)	none (no result: RBBP9 inhibitor)
O=C(NCc1ccco1)/C(=C\c1ccco1)NC(=O)c1ccco1	none
CNc1ccc(Br)cc(C(=O)/C=C/c2cc(OC)ccc2OC)c1=O	pPAFAH inh 38.3 | pPAFAH FP conf inactive
CC(=O)N1CCN(c2ccc(NCc3ccc(-c4cccc(Cl)c4)o3)cc2)CC1	pPAFAH inh 41 (no result: RBBP9 inhibitor) | pPAFAH FP conf 46
O=C1CCCC(O)=C1N=Nc1c(Cl)cc(C(F)(F)F)cc1Cl	PAFAH1B3 inh 37, PAFAH1B2 FP inh 35, PAFAH2 inh 64, pPAFAH inh 39 | pPAFAH FP conf inactive
O=C(Nc1ccc(F)cc1)Nc1ccccc1NS(=O)(=O)c1cccs1	none
COC1C(C)=C(C)C(=O)N1Cc1ccc(F)cc1 (stereo not given)	none (no result: RBBP9 inhibitor)
Cc1cc(NS(=O)(=O)c2ccc(NC(=O)C(F)(F)F)cc2)nc(C)n1	none (no result: RBBP9 inhibitor)
Nc1ccc(N2CCN(CCCCN3C(=O)C4CCCN4C3=O)CC2)cc1 (stereo not given)	pPAFAH inh 70 | pPAFAH FP conf inactive
